Source: PubChem BioAssay
HNF4A DNA FP: change in binding of human HNF4 alpha to DNA; P41235; HNF4a-FITC DNA binding, fluorescence polarization, 1 h; activity change, % at 10 µM; 0.3% of 360,000 active; AID 1224865; in the data active means activity change above about 30%, passing the limit was not always enough
Rpn11 inh: Rpn11 (human) deubiquitinase inhibition; O00487; human 26S proteasome, Ub4-pepOG fluorescence polarization; 20S core pre-blocked with epoxomicin; inhibition, % at 20 µM; 0.59% of 360,000 active; AID 588493;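 active means inhibition at 20 µM, scaled to each plate's controls, above about 33%, limit read from the data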
Rin1 Abl inh: human Rin1-Abl interaction inhibition; P00519+Q13671; TR-FRET Rin1/Abl binding, biochemical; 0.4% of 360,000 active; inhibition, % at 7.35 µM; in the data active means inhibition above about 5%, passing the limit was not always enough
Neddylation inh: cullin neddylation inhibition | P61081+Q13564 | TR-FRET cullin neddylation, biochemical | inhibition, % at 25 µM | 0.58% of 360,000 active | AID 651699; in the data active means inhibition above about 36%
Target sequence (P61081 whole entry, looked up): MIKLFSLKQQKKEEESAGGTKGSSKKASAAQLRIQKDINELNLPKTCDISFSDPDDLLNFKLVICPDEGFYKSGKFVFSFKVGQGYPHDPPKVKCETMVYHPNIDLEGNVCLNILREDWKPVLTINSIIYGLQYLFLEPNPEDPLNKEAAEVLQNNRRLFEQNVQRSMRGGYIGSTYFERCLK
Target sequence (Q13564 whole entry, looked up): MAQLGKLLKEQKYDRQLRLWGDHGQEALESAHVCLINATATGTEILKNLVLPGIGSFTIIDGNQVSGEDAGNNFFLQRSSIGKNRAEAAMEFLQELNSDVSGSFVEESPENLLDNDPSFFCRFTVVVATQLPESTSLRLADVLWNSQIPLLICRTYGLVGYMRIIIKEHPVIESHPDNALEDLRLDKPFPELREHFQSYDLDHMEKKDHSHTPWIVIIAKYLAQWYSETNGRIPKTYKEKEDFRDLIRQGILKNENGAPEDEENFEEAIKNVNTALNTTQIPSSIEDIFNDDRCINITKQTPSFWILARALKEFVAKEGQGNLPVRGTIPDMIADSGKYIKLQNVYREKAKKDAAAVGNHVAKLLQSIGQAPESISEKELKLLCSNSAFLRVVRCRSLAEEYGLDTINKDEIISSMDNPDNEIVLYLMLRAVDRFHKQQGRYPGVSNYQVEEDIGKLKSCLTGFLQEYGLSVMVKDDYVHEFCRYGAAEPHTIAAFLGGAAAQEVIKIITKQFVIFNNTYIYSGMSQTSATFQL
TPT1 inhibitor: inhibitors of Candida albicans tRNA 2'-phosphotransferase TPT1; inhibition, % at 5 µM; 0.81% of 300,000 active; recombinant caTPT1, FP RNA substrate dephosphorylation;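 active means inhibition above the mean of all tested compounds plus 3 SD, set per screening campaign, cut at about 24% in these data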;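 further: plate controls were DMSO alone for no effect and ferristatin control at 100 nM for full effect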
CSN inh: blocks human CSN-mediated cullin deneddylation. Q92905. Purified CSN, SCF-Nedd8-OG deneddylation, fluorescence polarization. inhibition, % at 12.5 µM. 0.38% of 360,000 active. AID 651999;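 active means pattern-corrected inhibition above about 35%, with an unprinted fluorescence ratio check between 0.5 and 1.5, limit read from the data, passing the limit was not always enough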;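 further: 0% = enzyme with substrate and 100% = substrate without enzyme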
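Material: human Csn5 produced in HEK293T cells; Input: enzyme 0.24 nM; Reagent: SCFSkp2-Nedd8OG substrate at 10 nM final; Dosing: 12.5 µM compound; Incubation: 90 min reaction at room temperature; Detection: fluorescence polarization of the substrate; Evaluation: % inhibition of substrate cleavage by Csn5; Control set: substrate-only high control, full reaction low control.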
Rin1 Abl conf: confirmation of inhibitors of human Rin1-Abl interaction. 49% of 1,300 active. shares compounds with Rin1 Abl inh. inhibition, % at 7.35 µM. TR-FRET Rin1-Abl binding, purified proteins. AID 602124
GFP quencher: quenches GFP fluorescence, counter-screen for Rin1-Abl inhibitors; 8.5% of 1,300 active; inhibition, % at 6.75 µM; AID 602125; shares compounds with Rin1 Abl inh; inhibitors/quenchers counterscreen;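 further: ABL1-eGFP fusion protein alone without its partner RIN1-SBP; 0% = protein with vehicle and 100% = wells lacking protein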
GFP quench DR: quenches GFP in dose response, Rin1-Abl counter-screen; shares compounds with Rin1 Abl inh; GFP fluorescence interference/quenching counterscreen; IC50, µM; 230 tested, under 10 active; AID 602182; call rule not given here;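 further: ABL1-eGFP fusion protein alone without its RIN1 binding partner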
The depositor's hits bear a star; nt = not tested or not shown. The list is not random: actives were taken first. Their share in the collection is about 2.4%. Unless noted, no stated cut-off is given here; in the data, active means inhibition above about 6.5%; inactive means the rest.

SMILES	HNF4A DNA FP	Rpn11 inh	Rin1 Abl inh	Neddylation inh	TPT1 inhibitor	CSN inh	Rin1 Abl conf	GFP quencher	others
Cc1c(N=NC2=C(O)CC(C)(C)CC2=O)c(=O)n(-c2ccccc2)n1C	7	9	10*	-9	4	2	2	3
COCC(=O)Nc1ccc2c(c1)[C@@H]1C[C@H](CC(=O)NCc3cccc(F)c3)O[C@@H](CO)[C@@H]1O2	2	-4	50*	11	nt	0	0	1
C=CCNC(=O)/C(C#N)=C/c1ccc(C)o1	0	-1	0	-14	-1	3	nt	nt
Cc1cc(C)c2c(c1)SC1=NC(c3ccccc3)(C(F)(F)F)NC(=O)N12 (stereo not drawn)	2	-7	7.0*	9	3	2	2	-1
CCN(CC)CCNc1ncnc2c1sc1nc(N3CCOCC3)c3c(c12)CCCC3	15	-5	11*	31	-2	2	3	-1
Cn1c(=O)[nH]c(=O)c2c1nc(NCc1ccco1)n2Cc1ccccc1Cl	4	0	13*	0	-3	0	18*	-1	GFP quench DR=>68
COCCN1CCC(CNCc2cn(-c3cc(C)ccc3C)nc2-c2ccccc2)C1 (stereo not drawn)	0	0	-1	2	1	-4	nt	nt
Cc1sc2nc3c(SC(C)C(=O)O)cc(C(=O)c4ccccc4O)cn3c(=O)c2c1C (stereo not drawn)	5	6	-1	-10	11	2	nt	nt
CCCCc1nnc(NC(=O)c2ccc(OCc3c(C)noc3C)cc2)s1	0	-2	17*	1	nt	0	28*	0	GFP quench DR=>68
CC1CC(C)CN(CC(=O)Nc2ccc3c(c2)OCCO3)C1 (stereo not drawn)	1	3	6.3*	3	-2	1	2	3
CCN(CC)c1ccc(C(=C2C=CC(=[N+](CC)CC)C=C2)c2ccc(N(CC)CC)cc2)cc1	1	3	19*	36	nt	-2	17*	52*
C/C(=N\NC(=O)C1CC1)c1ccc(C)cc1C	-4	0	0	2	1	1	nt	nt
Cc1ccccc1C(=O)N1CCN(c2nc(N3CCOCC3)nc(N3CCOCC3)n2)CC1	1	-4	-1	-4	-7	-4	nt	nt
Cc1cc(C)c(S(=O)(=O)Nc2cc(SCC(=O)O)c(O)c3ccccc23)cc1C	nt	nt	nt	nt	0	nt	nt	nt
CC1=NN(c2ccccc2)C(=O)/C1=C\c1ccc(Oc2ccc([N+](=O)[O-])cc2[N+](=O)[O-])cc1	-2	12	7.4*	-20	0	2	1	0
Cc1ccc(-c2nnc(Nc3ccc(CC(N)=O)cc3)c3ccccc23)cc1S(N)(=O)=O	-2	-11	-4	19	-2	6	nt	nt
N=c1c(C(=O)NCc2ccco2)cc2c(=O)n3ccccc3nc2n1Cc1ccccc1	-10	-15	-6	nt	17	9	nt	nt
COc1c(Br)cc(Br)cc1C(=O)Nc1ccccc1N1CCCC1	2	0	1	15	nt	5	nt	nt
CCCCn1c(NS(=O)(=O)c2ccccc2)c(S(=O)(=O)c2ccc(C)cc2)c2nc3ccccc3nc21	-1	29	22*	-2	-2	57*	11*	-1
CN1C[C@@H]2[C@@H]3C(=O)N(C)C(=O)[C@@H]3[C@](C)(C1=O)N2C(=O)c1ccc(Br)cc1	1	-10	3	-8	nt	5	nt	nt
N#Cc1cc(Oc2ccccc2)c(-n2nnc3ccccc32)cc1C#N	4	-6	0	2	1	1	nt	nt
O=C(Cn1ccc(NC(=O)OCc2ccccc2)nc1=O)NCCCN1CCCC1=O	3	-8	12*	0	nt	4	6.6*	0
Cc1nn(C)cc1/C=C1\SC(=S)NC1=O	-3	4	-2	-21	-1	0	nt	nt
CCOC(CCn1c(SCC(=O)Nc2cc(C)on2)nc2ccccc2c1=O)OCC	-3	-11	9.4*	8	3	0	-2	1
COc1cccc(C2(O)CCN(C(=O)c3cccs3)CC2)c1	2	-9	6.7*	-1	-5	4	1	0
SMILES	HNF4A DNA FP	Rpn11 inh	Rin1 Abl inh	Neddylation inh	TPT1 inhibitor	CSN inh	Rin1 Abl conf	GFP quencher	others
COc1ccc(CCNC(=O)CO/N=C/c2cc3c(cc2Br)OCO3)cc1OC	2	7	0	-11	3	-5	nt	nt
Cc1nn(Cc2c(Cl)cccc2Cl)c(C)c1NC(=O)c1cnn2c(C(F)F)cc(-c3ccccc3)nc12	-3	-4	12*	3	0	8	-2	0
COc1cccc(CN(C)C(=O)CN2C(=O)NC(c3ccccc3)(c3ccccc3)C2=O)c1OC	0	-6	5	3	nt	-2	nt	nt
COCC(=O)N1C[C@H]2CON(C)[C@H]2C[C@H]1c1cccc(-c2ccc(C#N)cc2)c1	1	2	2	3	nt	5	nt	nt
CNc1nc(-c2ccccc2)cc(C)c1S(C)(=O)=O	1	1	2	nt	-2	-3	nt	nt
CCOC(=O)N1CCN(CC(O)c2ccc3cc[nH]c3c2)CC1 (stereo not drawn)	1	2	0	16	-1	3	nt	nt
CC(C)NC(=O)C1(C)CN(S(C)(=O)=O)CC(=O)N1CCCn1ccnc1 (stereo not drawn)	-5	nt	nt	1	nt	-5	nt	nt
Cc1ccc(NC2=C(N3CCOCC3)C(=O)c3ccccc3C2=O)cc1	-2	8	12*	-18	-2	5	-5	1
CCOC(=O)CCCCC(=O)c1[nH]c(=O)[nH]c1C[n+]1ccc(C)cc1	0	0	23*	-1	-1	-1	30*	2	GFP quench DR=>68
O=C(CSc1nnc2scc(-c3ccccc3)n12)Nc1nsc(-c2ccccc2)n1	10	39	0	-25	2	32	nt	nt
O=C(NCC1CCCN1S(=O)(=O)c1cccs1)c1cccc([N+](=O)[O-])c1 (stereo not drawn)	-2	-2	2	-15	-2	-6	nt	nt
CCOC(=O)CCCCC(=O)c1[nH]c(=O)[nH]c1CN1CCOCC1	1	-3	80*	-12	-1	2	88*	-1	GFP quench DR=>68
C#CCOCCOCCOCCNc1nc(N2CCN(C(=O)CCCCCCCCCCNC(=O)Cn3cc(C[C@@H](C)O)nn3)CC2)nc(N2CCN(C(=O)CCCCCCCCCCNC(=O)[C@@H](CCSC)n3cc(CCO)nn3)CC2)n1	0	2	17*	-31	-3	0	16*	-1
CCOc1ccc(NS(=O)(=O)c2ccc(C(=O)N3CC(C)OC(C)C3)cc2)cc1 (stereo not drawn)	-1	-2	8.9*	2	nt	-5	9.7*	0
OC[C@@H]1CN(Cc2ccc(-c3ccccc3)cc2)C[C@H](n2cnc3c(NC4CC4)ncnc32)O1	1	4	26*	-2	nt	-2	21*	-1	GFP quench DR=>68
CCCS(=O)(=O)NC(=O)C1(C)CCN(C(=O)c2ccc(F)c(C)c2)C1 (stereo not drawn)	-4	4	-2	4	nt	2	nt	nt
